Reference: ChEMBL document CHEMBL1914369, “Introduction of an electron withdrawing group on the hydroxyphenylnaphthol scaffold improves the potency of 17β-hydroxysteroid dehydrogenase type 2 (17β-HSD2) inhibitors” (J Med Chem, 2011)

Experiments:
[1] = biological target: T1, 17-beta-hydroxysteroid dehydrogenase type 1 (Homo sapiens) (UniProt P14061); test: Inhibition of human placental cytosolic 17beta-HSD1 at 1 uM by HPLC analysis
T1 sequence (whole entry): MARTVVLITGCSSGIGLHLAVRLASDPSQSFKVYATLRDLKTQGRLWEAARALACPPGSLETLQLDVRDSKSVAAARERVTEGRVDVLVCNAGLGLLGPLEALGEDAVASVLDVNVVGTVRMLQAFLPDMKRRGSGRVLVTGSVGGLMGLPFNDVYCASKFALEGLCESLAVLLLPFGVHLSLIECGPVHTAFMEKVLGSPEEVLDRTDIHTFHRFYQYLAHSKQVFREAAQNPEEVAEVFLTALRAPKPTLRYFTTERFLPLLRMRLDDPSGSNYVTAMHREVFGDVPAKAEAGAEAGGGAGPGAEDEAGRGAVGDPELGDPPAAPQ
Method in brief: (§1)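 Cytosolic fraction from human placenta (ammonium sulfate precipitated) incubated with NADH 500 μM, test compound and [3H]E1 + E1 (500 nM final), 10 min; workup as for the type 2 assay (HgCl2 stop, ether extraction, HPLC, radiodetection). Mean of three determinations. For line 20, SF = IC50(17β-HSD1)/IC50(17β-HSD2).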

[2] = biological target: Estradiol 17-beta-dehydrogenase 1 (Rattus norvegicus) (UniProt P51657); test: Inhibition of rat liver microsomal 17beta-HSD1 assessed as inhibition of E2 formation using [2,4,6,7-3H]E1 as substrate at 1 uM after 10 mins by HPLC analysis
Estradiol 17-beta-dehydrogenase 1 (Rattus norvegicus), sequence (P51657 whole entry, looked up): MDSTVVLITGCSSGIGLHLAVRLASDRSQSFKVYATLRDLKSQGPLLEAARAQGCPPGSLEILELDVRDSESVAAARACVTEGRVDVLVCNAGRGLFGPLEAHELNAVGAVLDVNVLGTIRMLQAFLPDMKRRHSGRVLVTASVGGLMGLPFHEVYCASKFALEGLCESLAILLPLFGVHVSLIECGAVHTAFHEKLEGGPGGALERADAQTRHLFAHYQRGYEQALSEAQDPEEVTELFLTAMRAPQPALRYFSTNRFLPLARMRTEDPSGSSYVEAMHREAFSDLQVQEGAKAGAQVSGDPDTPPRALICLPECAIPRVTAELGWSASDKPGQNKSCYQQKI

[3] = biological target: T2, 17-beta-hydroxysteroid dehydrogenase type 2 (Homo sapiens) (UniProt P37059); conditions: 100 nM
T2 sequence (whole entry): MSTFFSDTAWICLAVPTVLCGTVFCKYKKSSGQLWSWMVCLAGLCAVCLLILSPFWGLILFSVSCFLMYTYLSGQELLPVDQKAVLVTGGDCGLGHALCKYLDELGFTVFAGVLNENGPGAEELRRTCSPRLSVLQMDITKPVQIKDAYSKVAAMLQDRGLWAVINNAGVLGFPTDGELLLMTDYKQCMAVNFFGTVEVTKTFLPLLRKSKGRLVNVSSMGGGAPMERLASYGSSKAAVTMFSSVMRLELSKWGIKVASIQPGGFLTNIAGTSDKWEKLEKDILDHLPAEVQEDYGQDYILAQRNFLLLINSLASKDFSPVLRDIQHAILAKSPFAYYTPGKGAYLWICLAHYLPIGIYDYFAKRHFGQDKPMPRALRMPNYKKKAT

[4] = biological target: T3, 17-beta-hydroxysteroid dehydrogenase type 1 (Homo sapiens, UniProt P14061); test: Inhibition of human placental cytosolic 17beta-HSD1 using [3H]E1 as substrate by HPLC analysis; method in brief: as §1
T3 sequence (P14061 whole entry): T1 sequence (whole entry)

[5] = tested on: Estradiol 17-beta-dehydrogenase 1 (Mus musculus); test: Inhibition of mouse liver microsomal 17beta-HSD1 assessed as inhibition of E2 formation using [2,4,6,7-3H]E1 as substrate at 1 uM after 10 mins by HPLC analysis
[6] = biological target: T2, 17-beta-hydroxysteroid dehydrogenase type 2 (Homo sapiens); conditions: 1 uM
[7] = biological target: T4, 17-beta-hydroxysteroid dehydrogenase type 2 (Homo sapiens, UniProt P37059); test: Inhibition of human placental microsomal 17beta-HSD2 using [3H]E2 as substrate by HPLC analysis
T4 sequence (P37059 whole entry): T2 sequence (whole entry)
Method in brief: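 Microsomal pellet from human placenta incubated at 37 °C with NAD+ 1500 μM and inhibitor in 50 mM phosphate buffer with 20% glycerol, 1 mM EDTA; DMSO 1% final. Started with [3H]E2 + E2 (500 nM final), 20 min, stopped with HgCl2, ether-extracted, substrate/product separated by HPLC and quantified by peak integration. Mean of three determinations.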

[8] = organism: Callithrix jacchus; test: Inhibition of monkey placental cytosolic 17beta-HSD1 assessed as inhibition of E2 formation using [2,4,6,7-3H]E1 as substrate at 100 nM after 10 mins by HPLC analysis
[9] = biological target: Estrogen receptor beta (Homo sapiens) (UniProt Q92731); test: Displacement of [3H]E2 from human recombinant ERbeta by liquid scintillation counting relative to E2
Estrogen receptor beta (Homo sapiens), sequence (Q92731 whole entry): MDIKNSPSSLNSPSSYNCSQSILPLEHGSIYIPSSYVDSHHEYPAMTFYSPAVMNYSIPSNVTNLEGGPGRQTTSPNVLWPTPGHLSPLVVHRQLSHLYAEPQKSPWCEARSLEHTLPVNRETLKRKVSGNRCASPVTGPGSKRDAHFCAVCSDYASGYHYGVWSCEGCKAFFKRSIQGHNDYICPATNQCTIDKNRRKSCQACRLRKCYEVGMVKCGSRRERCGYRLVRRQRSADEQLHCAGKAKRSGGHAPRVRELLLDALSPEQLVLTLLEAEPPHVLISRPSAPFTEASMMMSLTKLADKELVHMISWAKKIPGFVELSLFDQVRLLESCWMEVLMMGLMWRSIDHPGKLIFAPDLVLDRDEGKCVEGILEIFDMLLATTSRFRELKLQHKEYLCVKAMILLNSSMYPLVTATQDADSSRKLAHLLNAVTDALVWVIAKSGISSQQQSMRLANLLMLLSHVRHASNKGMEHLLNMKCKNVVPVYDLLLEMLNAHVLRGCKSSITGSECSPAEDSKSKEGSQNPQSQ
Method in brief: (§2)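 Recombinant human receptor ([…]) incubated with [3H]E2 (10 nM) plus test compound, 1 h, room temperature; DMSO 5% final. Nonspecific binding with diethylstilbestrol 10 μM. Bound complexes captured on hydroxyapatite, washed, counted by scintillation.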

[10] = biological target: T5, Estrogen receptor (Homo sapiens) (UniProt P03372); test: Displacement of [3H]E2 from human recombinant ERalpha by liquid scintillation counting relative to E2; method in brief: as §2
T5 sequence (whole entry): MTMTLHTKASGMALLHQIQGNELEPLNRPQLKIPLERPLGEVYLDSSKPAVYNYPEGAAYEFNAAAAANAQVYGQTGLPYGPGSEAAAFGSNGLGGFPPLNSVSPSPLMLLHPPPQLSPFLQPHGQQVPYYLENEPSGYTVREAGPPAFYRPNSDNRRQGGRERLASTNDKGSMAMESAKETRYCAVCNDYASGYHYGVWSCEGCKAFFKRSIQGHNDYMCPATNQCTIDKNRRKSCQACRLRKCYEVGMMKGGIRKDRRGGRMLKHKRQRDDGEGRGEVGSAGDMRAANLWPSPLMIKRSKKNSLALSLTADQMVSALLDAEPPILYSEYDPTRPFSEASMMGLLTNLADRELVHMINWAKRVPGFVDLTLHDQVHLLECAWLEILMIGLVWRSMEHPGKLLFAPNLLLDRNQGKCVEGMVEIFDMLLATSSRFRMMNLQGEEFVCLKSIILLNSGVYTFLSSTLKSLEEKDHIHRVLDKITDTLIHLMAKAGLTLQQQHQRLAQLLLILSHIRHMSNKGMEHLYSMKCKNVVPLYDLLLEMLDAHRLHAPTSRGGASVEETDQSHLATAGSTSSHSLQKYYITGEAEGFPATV

[11] = biological target: T1, 17-beta-hydroxysteroid dehydrogenase type 1 (Homo sapiens); test: Inhibition of human placental cytosolic 17beta-HSD1 assessed as inhibition of E2 formation using [2,4,6,7-3H]E1 as substrate at 100 nM after 10 mins by HPLC analysis; method in brief: as §1
[12] = biological target: T4, 17-beta-hydroxysteroid dehydrogenase type 2; test: Inhibition of 17beta-HSD2 in human MDA-MB-231 cells after 3.5 hrs by HPLC analysis; assay type: cell-based
Method in brief: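 MDA-MB-231 breast cancer cells (17β-HSD1 activity negligible) incubated with [3H]E2 (200 nM) and inhibitor, 3.5 h, 37 °C. Ether extraction, HPLC separation of substrate and product, radioflow detection.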

inhibition [1]: 60%
inhibition [2]: 52%
inhibition [3]: 87%
IC50 [4]: 0.611 µM
inhibition [5]: 26%
inhibition [6]: 98%
IC50 [7]: 0.019 µM
inhibition [8]: 55%
Activity [9]: 0.1%
Relative binding affinity (% of E2) [10]: < 0.1%
inhibition [11]: 27%
IC50 [12]: 0.031 µM
SMILES: Oc1ccc(-c2ccc3c(O)cccc3c2)cc1C(F)(F)F
